This note sets out measurements from ChEMBL document CHEMBL4130515, “Identification of Privileged Antichlamydial Natural Products by a Ligand-Based Strategy” (J Nat Prod, 2017).

SMILES strings stand for the structures. ≈ marks a conversion by molar mass, not a printed value.

Series [1] can be described thus: (§1) Cytotoxicity against human HL cells assessed as cell viability at 50 uM after 72 hrs by resazurin dye based fluorescence assay relative to control. The note with it: HL cells, read-out: Activity. In short, it runs like this:
(§2)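 HL cells grown overnight to confluence, then exposed to compound at 50 μM for 72 h at 37 °C, four parallel replicates. Read-out after 2 h with 20 μM resazurin in PBS, fluorescence at 570/590 nm (ex/em). Viability % is relative to cells in 0.25% DMSO medium. Usnic acid 50 μM as positive control.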
A general note: Resazurin is reduced to fluorescent resorufin, in cell work by metabolically active cells.

In series [2] the test system is Chlamydia pneumoniae. In words: Antichlamydial activity against Chlamydia pneumoniae K7 infected in HL cells assessed as chlamydial inhibition at 50 uM after 70 hrs by fluorescent microscopic analysis. The format is functional. In short, it runs like this:
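Confluent HL cells infected with C. pneumoniae K7 at MOI 0.3 in medium with 1 μg/mL cycloheximide, centrifuged 500 rpm 1 h, then held at 37 °C for 1 h. At 2 h, compound added at 50 μM or DMSO vehicle. After 70 h at 37 °C, inclusions stained and counted in four fields per coverslip under a fluorescence microscope (20×). Inhibition % is relative to mean vehicle counts.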

The subject of series [3] is Chlamydia pneumoniae. In words: Antichlamydial activity against Chlamydia pneumoniae K7 infected in HL cells after 70 hrs by fluorescent microscopic analysis. In kind it is functional, organism-based. Particulars: for IC50: K7, HL, 70 h. In short, it runs like this: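 HL cells grown to confluence, infected with C. pneumoniae K7 at MOI 0.3 in medium with 1 μg/mL cycloheximide, centrifuged 500 rpm 1 h, then 37 °C 1 h. At 2 h, inoculum replaced by cycloheximide medium with compound at 12 concentrations from 1 nM to 100 μM. Incubated 70 h at 37 °C, stained, and inclusions counted by fluorescence microscopy. Three runs; IC50 from variable-slope sigmoidal fit. Azithromycin 20 nM as positive control.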

The test system of another series is HL. The series is described as §1. The note with it: hl, 72 h, 50 µM. In short, it runs like this:
as §2

For `C=C[C@](C)(O)CC[C@H]1C(=C)CC[C@H]2C(C)(C)CCC[C@]12C`, the viability at 72 h, 50 µM in series [1] stood at 88.6%. Further, the inhibition (as a rule, the percentage by which the read-out fell short of the control) at 50 µM in the series with Chlamydia pneumoniae [2] stood at 60%. Besides, in the series with Chlamydia pneumoniae [3], the IC50 (in general, the concentration that inhibits the measured activity by half) turned out to be 35.5 µM.
Taken in the same sequence, the figures for `CC1=C2C(=O)[C@H]3[C@@H](CC=C4C[C@@H](O)CC[C@@]43C)[C@@H]2CC[C@]12O[C@@H]1C[C@H](C)CN[C@H]1[C@H]2C` [JERVINE] were 89.3%, 74.8% and 25.6 µM.
As to `COc1c(C)c2c(c(O)c1C/C=C(\C)CCC(=O)O)C(=O)OC2` [MYCOPHENOLIC ACID], the viability at 72 h, 50 µM in series [1] came out at 86.6%. Further, in the series on Chlamydia pneumoniae [2], the inhibition at 50 µM stood at 98%. Further, the MIC90 (as a rule, an inhibitory concentration at the 90% level, which refers to growth in some studies and to a panel of isolates in others) in the series on Chlamydia pneumoniae [3] (K7, 70 h) was found to be 1 µM (≈ 0.32 µg/mL). The compound further displayed an IC50 in the series on Chlamydia pneumoniae [3] of 0.31 µM.
As to `CCC1=CC2CN3CCc4c([nH]c5ccccc45)[C@@](C(=O)OC)(C2)C13`, the viability at 72 h, 50 µM in series [1] turned out to be 88.9%. Also, the inhibition at 50 µM with Chlamydia pneumoniae [2] was determined as 68.1%. Besides, in the series with Chlamydia pneumoniae [3], half-maximal inhibition (IC50) was put at 52.6 µM.
Taken in the same sequence, the figures for `OC1c2ccccc2N=C2CCCN21` (stereo not drawn) [PEGANOLE] were 95.2%, 66.2% and 35.1 µM.
With `COc1ccc2ccc(=O)oc2c1CC=C(C)C` [OSTHOLE], the Activity result in the series with HL is recorded as “Toxic”.
Still for that read-out and setting: for `O=c1cc(-c2ccccc2)oc2cc(O)cc(O)c12` [CHRYSIN] the value was “Toxic”.
